Activity calls are given as the source filed them.
Experiments:
[1] = Clearance in Beagle dog at 0.25 mg/kg, iv administered as 30 mins infusion by HPLC-MS analysis; type: ADME, organism-based, Canis lupus familiaris; details: in vivo
How it was run: (§1)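 30-min intravenous infusion: Sprague Dawley rats 1 mg/kg, beagle dogs 0.25 mg/kg, cynomolgus monkeys 0.1 mg/kg; n = 3 per species, reported as mean ± SD.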

[2] = molecular target: T1, C-type lectin domain family 7 member A (Homo sapiens) (UniProt Q9BXN2); assay: Agonist activity at human Dectin1a expressed in HEK293 cells assessed as increase in NF-kappaB activation up to 10 uM incubated for 24 hrs by quanti-blue SEAP reporter gene assay; type: cell-based; details: dose microM <=10, time 24.0 hrs
T1 sequence (whole entry): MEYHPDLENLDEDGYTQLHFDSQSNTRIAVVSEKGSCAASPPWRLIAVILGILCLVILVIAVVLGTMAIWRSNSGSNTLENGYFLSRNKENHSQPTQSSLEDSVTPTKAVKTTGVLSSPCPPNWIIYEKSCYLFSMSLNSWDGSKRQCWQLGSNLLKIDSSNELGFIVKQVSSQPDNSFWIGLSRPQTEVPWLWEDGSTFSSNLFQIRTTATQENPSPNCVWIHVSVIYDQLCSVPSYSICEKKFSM
How it was run: (§2)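 HEK293 cells stably expressing individual human TLRs or other innate immune receptors, used as reporter gene assays. Minimum effective concentration defined as the level giving a 3-fold rise over background.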

[3] = molecular target: T2, Interferon-induced helicase C domain-containing protein 1 (Homo sapiens) (UniProt Q9BYX4); assay: Agonist activity at human MDA5 expressed in HEK293 cells assessed as induction of IFN-inducible ISG54 promoter activity up to 10 uM after overnight incubation by secreted lucia luciferase reporter gene assay; type: cell-based; details: dose microM <=10; how it was run: as §2
T2 sequence (whole entry): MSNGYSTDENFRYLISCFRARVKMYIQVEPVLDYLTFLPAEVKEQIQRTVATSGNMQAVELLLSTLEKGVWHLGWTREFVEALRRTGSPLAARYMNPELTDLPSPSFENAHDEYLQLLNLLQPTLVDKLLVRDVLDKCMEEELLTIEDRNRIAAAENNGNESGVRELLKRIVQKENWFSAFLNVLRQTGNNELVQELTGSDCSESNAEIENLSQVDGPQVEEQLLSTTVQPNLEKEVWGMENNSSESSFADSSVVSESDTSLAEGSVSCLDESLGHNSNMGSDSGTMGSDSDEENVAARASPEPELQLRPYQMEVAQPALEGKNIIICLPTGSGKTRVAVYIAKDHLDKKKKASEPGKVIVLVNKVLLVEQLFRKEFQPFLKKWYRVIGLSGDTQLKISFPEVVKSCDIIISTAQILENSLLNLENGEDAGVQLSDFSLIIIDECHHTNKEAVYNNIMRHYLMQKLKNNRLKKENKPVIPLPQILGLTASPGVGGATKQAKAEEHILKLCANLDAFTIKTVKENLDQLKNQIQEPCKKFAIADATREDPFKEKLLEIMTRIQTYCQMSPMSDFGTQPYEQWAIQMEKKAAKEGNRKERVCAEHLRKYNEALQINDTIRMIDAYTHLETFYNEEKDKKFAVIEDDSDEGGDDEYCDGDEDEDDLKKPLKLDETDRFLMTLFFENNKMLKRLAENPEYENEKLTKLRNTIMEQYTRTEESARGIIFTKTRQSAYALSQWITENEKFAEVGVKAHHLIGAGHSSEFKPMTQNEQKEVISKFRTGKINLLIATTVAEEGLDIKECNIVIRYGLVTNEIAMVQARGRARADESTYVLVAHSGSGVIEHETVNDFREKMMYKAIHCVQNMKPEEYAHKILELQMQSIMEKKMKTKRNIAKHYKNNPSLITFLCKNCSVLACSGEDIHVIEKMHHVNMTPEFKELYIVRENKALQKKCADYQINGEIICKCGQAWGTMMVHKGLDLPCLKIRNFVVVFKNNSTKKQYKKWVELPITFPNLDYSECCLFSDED

Toll-like receptor 7 = molecular target: T3, Toll-like receptor 7 (Homo sapiens, UniProt Q9NYK1); assay: Agonist activity at TLR7 in human cryopreserved PBMC assessed as induction of IFNalpha production measured after 24 hrs
T3 sequence (Q9NYK1 whole entry): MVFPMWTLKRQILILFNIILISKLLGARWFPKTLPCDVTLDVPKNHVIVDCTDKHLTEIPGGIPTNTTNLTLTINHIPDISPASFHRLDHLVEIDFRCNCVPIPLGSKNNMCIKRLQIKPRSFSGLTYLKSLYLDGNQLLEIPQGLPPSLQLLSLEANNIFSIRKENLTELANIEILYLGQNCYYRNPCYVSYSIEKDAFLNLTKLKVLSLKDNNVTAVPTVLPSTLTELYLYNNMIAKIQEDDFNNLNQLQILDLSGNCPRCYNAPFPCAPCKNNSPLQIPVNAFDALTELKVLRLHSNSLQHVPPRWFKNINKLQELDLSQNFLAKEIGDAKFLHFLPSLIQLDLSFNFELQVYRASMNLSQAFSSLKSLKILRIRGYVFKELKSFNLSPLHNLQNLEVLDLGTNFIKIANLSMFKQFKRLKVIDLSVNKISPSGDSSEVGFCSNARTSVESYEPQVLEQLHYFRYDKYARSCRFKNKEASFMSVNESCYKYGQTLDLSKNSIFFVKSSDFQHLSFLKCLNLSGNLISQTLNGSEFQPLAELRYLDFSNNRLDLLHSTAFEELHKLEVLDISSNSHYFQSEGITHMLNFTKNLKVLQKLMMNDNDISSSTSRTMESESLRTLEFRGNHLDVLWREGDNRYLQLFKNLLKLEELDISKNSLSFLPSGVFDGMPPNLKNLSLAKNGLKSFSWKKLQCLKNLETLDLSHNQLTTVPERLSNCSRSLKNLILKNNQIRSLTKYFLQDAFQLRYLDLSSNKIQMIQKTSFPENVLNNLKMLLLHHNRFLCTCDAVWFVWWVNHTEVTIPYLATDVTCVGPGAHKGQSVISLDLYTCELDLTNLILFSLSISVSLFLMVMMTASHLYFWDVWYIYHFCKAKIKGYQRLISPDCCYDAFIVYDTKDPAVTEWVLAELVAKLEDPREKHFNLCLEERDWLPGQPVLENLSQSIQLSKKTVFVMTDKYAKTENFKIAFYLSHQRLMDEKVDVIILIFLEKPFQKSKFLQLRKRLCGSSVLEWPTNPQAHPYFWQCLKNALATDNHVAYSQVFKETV
How it was run: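 Cryopreserved healthy-donor human PBMC, recovered 2 h at 37°C/5% CO2, then 100k cells/well in RPMI/10% FBS exposed 24 h at 37°C to a 10-point half-log dilution series (0.5% final DMSO). Supernatant IFNα-2a quantified by MSD electrochemiluminescence immunoassay. For the ratio, divided by the IL-12p40 EC50 from the same PBMC screen.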

[4] = molecular target: T4, Toll-like receptor 7 (Homo sapiens) (UniProt Q9NYK1); assay: Agonist activity at human TLR7 expressed in HEK293 cells assessed as increase in NF-kappaB activation incubated for 24 hrs by quanti-blue SEAP reporter gene assay; type: cell-based; details: filed as agonist; how it was run: as §2
T4 sequence (whole entry): T3 sequence (Q9NYK1 whole entry)

[5] = Half life in Sprague-Dawley rat at 1 mg/kg, iv administered as 30 mins infusion by HPLC-MS analysis; type: ADME, organism-based; details: in vivo; how it was run: as §1
[6] = Drug metabolism in human hepatocytes assessed as oxidation of lipophilic chain; type: ADME, cell-based, Hepatocyte

clearance [1]: 20 mL/min/kg
Activity [2]: inactive
Activity [3]: inactive
EC50 (Toll-like receptor 7): > 50 µM
MEC [4]: 5.2 µM
half-life [5]: 1.45 h
Drug metabolism [6]: Metabolite_Detected
SMILES: CCCC[C@](C)(CO)Nc1nc(N)nc2cc(F)cnc12 [SELGANTOLIMOD]
